Laboratory results reported in PMC9773939 (ACS Omega, 2022).
Like-named read-outs stand apart in the source and are kept apart here. Marks after values point to notes of the source that are not given here.

Experiments:
[1] = test system: L. infantum promastigotes; assay: Nitrite concentration by Griess test, L. infantum promastigote culture; assay type: cell-based; details: 5 days, 25, 50 and 100 μM
Method in brief: (§1)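 L. infantum promastigote or T. cruzi epimastigote cultures (5 × 10^6 parasites/well) were incubated 5 days with test compound at 25, 50 and 100 μM, with untreated wells as controls. Supernatants were mixed with 1% sulfanilamide in 50% acetic acid, then after 15 min with 1% N-naphthylethylenediamine in 50% acetic acid, and read at 540 nm. Nitrite (μM) was taken from a sodium nitrite standard curve (detection limit 1.56 μM). Run in triplicate.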

T. cruzi epimastigotes = assay: Nitrite concentration by Griess test, T. cruzi epimastigote culture; assay type: cell-based; details: 5 days, 25, 50 and 100 μM
Method in brief: as §1

[2] = test system: promastigotes of L. braziliensis; assay: In vitro growth inhibition of L. braziliensis promastigotes; assay type: cell-based, Leishmania (V) braziliensis (MHOM/BR/75/M2903); details: for IC50: read-out: promastigote, IC50 L. braziliensis; for inhibition at 25 µM: read-out: promastigote, PGI (percentage growth inhibition) L. braziliensis
[3] = test system: promastigotes of L. infantum; assay: In vitro growth inhibition of L. infantum promastigotes; assay type: cell-based, Leishmania infantum (MHOM MA67I7MAP263); details: for IC50 / inhibition at 25 µM: Leishmania infantum; for IC50 / promastigote, IC50 L. infantum: 72 h; for IC50: read-out: promastigote, IC50 L. infantum; for inhibition at 25 µM: read-out: promastigote, PGI (percentage growth inhibition) L. infantum; for promastigote, IC50 L. infantum: promastigotes, MTT
Method in brief: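 L. infantum MHOM MA67I7MAP263 promastigotes at 2 × 10^6 parasites/mL were exposed to 0.5–25 μM test compound for 72 h at 25 °C. Dilutions came from a 3000 μM DMSO stock, with final DMSO ≤1%. MTT (0.4 mg/mL) was added for 4 h at 37 °C, formazan was dissolved in DMSO and read at 570 nm. Inhibition was calculated against untreated controls. At least three experiments, mean ± SD.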

[4] = test system: epimastigotes of T. cruzi; assay: In vitro anti-T. cruzi evaluation on epimastigotes; assay type: cell-based, T. cruzi (CL Brener clone); details: for S.I.T.cruzi (selectivity index), column epimastigote, IC50 (μM) T. cruzi (S.I.T.cruzi): CC50 (J774.1A) / IC50 of epimastigotes (T. cruzi); for IC50 / inhibition at 25 µM: Trypanosoma cruzi; for IC50: 120 h, read-out: epimastigote, IC50 T. cruzi; for inhibition at 25 µM: read-out: epimastigote, PGI (percentage growth inhibition) T. cruzi, determined at 25 μM
Method in brief: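 Turbidity (A595) was read at day 0 and day 5. PGI was calculated relative to untreated controls, with single-point PGI at 25 μM. IC50 is the concentration […]. At least three experiments.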

peritoneal macrophages = assay: Cytotoxicity on primary peritoneal macrophages; assay type: cell-based, mouse; details: read-out: peritoneal macrophage, CC50; 48 h, MTT
Method in brief: (§2)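 Peritoneal or J774.1A macrophages were grown in DMEM with 10% heat-inactivated FBS, L-glutamine and penicillin/streptomycin. Cells were seeded at 5 × 10^4 cells/well for 24 h at 37 °C, 5% CO2, then given test compound at 10–100 μM (from 25,000 μM DMSO stock) for 48 h. MTT (0.4 mg/mL, 4 h, 37 °C) was dissolved in DMSO and read at 570 nm. Cytotoxicity was expressed relative to negative controls. At least three experiments.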

J774.1A macrophages [5] = assay: Cytotoxicity on J774.1A macrophages; assay type: cell-based; details: read-out: J774.1A macrophage, CC50; 48 h, MTT
Method in brief: as §2

[6] = test system: amastigotes of L. braziliensis; assay: Ex vivo antiamastigote activity of L. braziliensis; assay type: cell-based, L. braziliensis (MHOM/BZ/82/M2903); details: for S.I.Leishmania (selectivity index): CC50 (peritoneal macrophage) / IC50 (amastigotes of L. braziliensis); for IC50: Leishmania braziliensis, 48 h, read-out: amastigote, IC50 L. braziliensis
Method in brief: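 L. braziliensis MHOM/BZ/82/M2903 amastigotes were taken from footpad lesions of infected BALB/c mice. Macrophages were removed by brief centrifugation (3000 rpm, 2–3 min). Amastigotes were kept at 37 °C, pH 5.5, in supplemented M199 with 10% FCS. At 2 × 10^6/mL they were exposed to 1.0–50.0 μM test compound (controls 1% DMSO). At 48 h parasites were counted in a Neubauer chamber against untreated controls. S.I. = peritoneal macrophage CC50 / amastigote IC50.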

[7] = Cytotoxicity on primary peritoneal macrophages; assay type: cell-based, mouse; details: mouse, primary peritoneal macrophages, peritoneal macrophage, CC50, 48 h, MTT
Method in brief: as §2

[8] = Solubility, qualitative remarks; assay type: physicochemical; details: qualitative remark
[9] = Cytotoxicity on J774.1A macrophages; assay type: cell-based; details: mouse, J774.1A macrophages, J774.1A macrophage, CC50, 48 h, MTT
Method in brief: as §2

[10] = test system: Salmonella typhimurium TA 98 strain; assay: Mutagenicity Ames test; assay type: cell-based
[11] = test system: epimastigotes of T. cruzi; assay: Antifolate activity: IC50 on T. cruzi epimastigotes with and without folic acid; assay type: cell-based; details: presence vs absence of D,L-folic acid
Method in brief: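 T. cruzi epimastigotes were treated with test compound with or without D,L-folic acid, following the epimastigote turbidimetric viability protocol (120 h, 25 °C, A595). IC50 was determined in each condition and compared.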

[12] = test system: promastigotes of L. infantum; assay type: cell-based; details: presence vs absence of D,L-folic acid
Method in brief: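 L. infantum promastigotes were treated with test compound with or without D,L-folic acid, following the promastigote MTT viability protocol (72 h, 25 °C, formazan read at 570 nm). IC50 was determined in each condition and compared.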

[13] = test system: promastigotes of L. infantum; assay: Effect of metal cations on IC50 on L. infantum promastigotes; assay type: cell-based; details: Leishmania parasites, metal cation at 1 μM
Method in brief: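 L. infantum promastigotes were treated with test compound alone or with a metal cation (Fe3+, Cu2+ or Zn2+) at 1 μM, following the promastigote MTT viability protocol. IC50 was determined with and without the cation and compared.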

[14] = Oxidative decomposition followed by NMR; assay type: physicochemical; details: 2 weeks of incubation with H2O2
[15] = test system: epimastigotes of T. cruzi; details: cited from earlier work
J774.1A macrophages [16] = details: read-out: J774.1A macrophage, CC50; cited from earlier work

Row | Compound | IC50 ([2]; Leishmania braziliensis) [µM] | IC50 [3] [µM] | S.I.T.cruzi (selectivity index), column epimastigote, IC50 (μM) T. cruzi (S.I.T.cruzi) [4] | IC50 [4] [µM] | S.I.Leishmania (selectivity index) [6] | IC50 [6] [µM] | CC50 at 48 h [7] [µM] | also measured
1 | O=c1[nH]c(-c2ccc(Cl)cc2)nc2ccccc12 [2-(4-chlorophenyl)quinazolin-4(3H)-one, reference compound] | – | – | – | – | – | – | – | nitrite ion production (Griess test) [1]: No production was detected; nitrite ion production (Griess test) (T. cruzi epimastigotes): No production was detected
2 | NNc1nc(-c2ccccc2)nc2ccccc12 [3a, (Z)-1-(2-phenylquinazolin-4(3H)-ylidene)hydrazine] | 4.53 ± 0.23 | 12.7 ± 0.74 | <3.6 | > 25 | 7.4 | 8.26 ± 0.45 | – | CC50 (peritoneal macrophages): 61 ± 2.34 µM; CC50 (J774.1A macrophages [5]): 90.2 ± 4.32 µM
3 | NNc1nc(-c2ccc(F)cc2)nc2ccccc12 [3b, (Z)-1-(2-(4-fluorophenyl)quinazolin-4(3H)-ylidene)hydrazine] | 3.85 ± 0.17 | 5.01 ± 0.31 | >6.7 | 17.9 ± 1.21 | – | 7.41 ± 0.39 | > 100 | solubility in culture [8]: appreciable solubility
4 | NNc1nc(-c2ccc(Cl)cc2)nc2ccccc12 [3c, (Z)-1-(2-(4-chlorophenyl)quinazolin-4(3H)-ylidene)hydrazine] | 5.12 ± 0.32 | 1.56 ± 0.09 | 9.1 | 11.5 ± 0.49 | – | 8.96 ± 0.53 | 89.9 ± 3.77 | CC50 at 48 h [9]: 105 ± 5.66 µM; revertants number ([10]; dose 27.9 μg/plate): 8.0 ± 2.0; revertants number ([10]; dose 37.2 μg/plate): 4.5 ± 2.0; revertants number ([10]; dose 55.8 μg/plate): 5.0 ± 0.5; revertants number ([10]; dose 111.7 μg/plate): 8.0 ± 1.0; revertants number ([10]; dose 335.0 μg/plate): 9.5 ± 0.5; change of IC50 on addition of folic acid (FA) [11]: Increasing IC50 values by about twofold; change of IC50 on addition of folic acid (FA) [12]: modest increase in IC50; change of IC50 in the presence of Cu2+ [13]: increase in IC50 values; nitrite ion production (Griess test) [1]: appreciable amount of nitrite ion in sub-micromolar ranges; nitrite ion production (Griess test) (T. cruzi epimastigotes): appreciable amount of nitrite ion in sub-micromolar ranges; decomposition under oxidative conditions [14]: decomposed in at least three additional products; solubility in culture [8]: appreciable solubility
5 | NNc1nc(-c2ccc(Br)cc2)nc2ccccc12 [3d, (Z)-1-(2-(4-bromophenyl)quinazolin-4(3H)-ylidene)hydrazine] | 6.2 ± 0.38 | 2.13 ± 0.12 | 5.5 | 14.3 ± 0.87 | 6.2 | 12.7 ± 0.78 | – | CC50 (peritoneal macrophages): 78 ± 3.89 µM; CC50 (J774.1A macrophages [5]): 78.6 ± 3.99 µM; change of IC50 on addition of folic acid (FA) [11]: Increasing IC50 values by about twofold
6 | Cc1ccc(-c2nc3ccccc3/c(=N/N)[nH]2)cc1 [3e, (Z)-1-(2-(4-Methylphenyl)quinazolin-4(3H)-ylidene)hydrazine] | 10.1 ± 0.48 | 1.2 ± 0.08 | 6.4 | 18 ± 1.11 | 6.1 | 14 ± 0.89 | 84.8 ± 3.67 | CC50 at 48 h [9]: 115 ± 5.43 µM; change of IC50 on addition of folic acid (FA) [11]: Increasing IC50 values by about twofold; change of IC50 in the presence of Cu2+ [13]: increase in IC50 values
7 | NNc1nc(-c2cccc(Cl)c2)nc2ccccc12 [3f, (Z)-1-(2-(3-chlorophenyl)quinazolin-4(3H)-ylidene)hydrazine] | 5.63 ± 0.36 | 4.55 ± 0.29 | no active | > 25 | – | 8.43 ± 0.51 | > 100 | CC50 (J774.1A macrophages [5]): > 120 µM; solubility in culture [8]: appreciable solubility
8 | N/N=c1\[nH]c(-c2cccc(Br)c2)nc2ccccc12 [3g, (Z)-1-(2-(3-bromophenyl)quinazolin-4(3H)-ylidene)hydrazine] | > 25 | 21.1 ± 1.21 | – | > 25 | – | – | – | inhibition at 25 µM ([2]; Leishmania braziliensis): 27.3%
9 | COc1cccc(-c2nc3ccccc3/c(=N/N)[nH]2)c1 [3h, (Z)-1-(2-(3-Methoxyphenyl)quinazolin-4(3H)-ylidene)hydrazine] | 12.2 ± 0.76 | > 25 | – | > 25 | – | – | – | inhibition at 25 µM [3]: 47.2%; promastigote, IC50 L. infantum [3]: inactive; inhibition at 25 µM [4]: 10.1%
10 | COc1ccccc1-c1nc2ccccc2/c(=N/N)[nH]1 [3i, (Z)-1-(2-(2-Methoxyphenyl)quinazolin-4(3H)-ylidene)hydrazine] | > 25 | > 25 | – | > 25 | – | – | – | inhibition at 25 µM ([2]; Leishmania braziliensis): 49.2%; promastigote, IC50 L. braziliensis ([2]; promastigotes): did not show activity; inhibition at 25 µM [3]: 28.3%; promastigote, IC50 L. infantum [3]: did not show activity; inhibition at 25 µM [4]: 11.9%; solubility [8]: poor solubilities
11 | N/N=c1\[nH]c(-c2ccco2)nc2ccccc12 [3k] | > 25 | 14 ± 0.91 | – | > 25 | – | – | – | inhibition at 25 µM ([2]; Leishmania braziliensis): 46.6%; inhibition at 25 µM [4]: 8.56%
12 | Nc1ccc([N+](=O)[O-])cc1N [NPD, 4-nitro-o-phenylenediamine, reference compound] | – | – | – | – | – | – | – | revertants number ([10]; dose 20.0 μg/plate): 394.0 ± 10
13 | CNC[C@H](O)[C@@H](O)[C@H](O)[C@H](O)CO.[O]=[Sb](=[O])[OH] [glucantime, reference compound] | – | – | – | – | 11.3 | – | – | IC50 ([2]; promastigotes): 32 ± 1.78 µM; CC50 (peritoneal macrophages): 138 ± 10.1 µM
14 | CCCCCCCCCCCCCCCCOP(=O)([O-])OCC[N+](C)(C)C [miltefosine, reference compound] | 8.78 ± 0.41 | 10.6 ± 0.46 | – | – | 3.2 | 21.2 ± 1.13 | 67.8 ± 3.11 | CC50 at 48 h [9]: 72.3 ± 3.45 µM; change of IC50 on addition of folic acid (FA) [12]: not affected
15 | CC1CS(=O)(=O)CCN1/N=C/c1ccc([N+](=O)[O-])o1 (stereo not drawn) [nifurtimox] | – | – | – | – | – | – | – | change of IC50 on addition of folic acid (FA) [11]: not affected; S.I.T.cruzi (selectivity index) ([15]; CC50 (J774.1A) / IC50 of epimastigotes (T. cruzi)): 36 ^c; IC50 ([15]; read-out: epimastigote, IC50 T. cruzi, anti-Chagasic reference): 7.7 ± 0.5 µM; CC50 (J774.1A macrophages [16]): 280 ± 4 µM
